Data on eight compounds can be found in ChEMBL document CHEMBL1131445, “Evaluation of dynamic polar molecular surface area as predictor of drug absorption: comparison with other computational and experimental predictors” (J Med Chem, 1998).

The nature of series [1]: Dissociation constant of the compound. The series is classed as physicochemical.
Series [2] can be described thus: Distribution coefficient measured in Octanol/buffer (0.15 M KCl). The series is classed as physicochemical. The method in brief: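 Dual-phase titration at 25 °C: 1–2 mg sample plus 1.0 mL n-octanol in 10–15 mL water with 0.15 M KCl. Acidified to pH 2 (0.5 M HCl), then titrated with 0.5 M KOH to pH 11 under nitrogen. log P came from the pKa–pKa' shift via nonlinear regression of difference curves; log D refers to pH 7.4.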

The species entered for a further series is Homo sapiens. Description: Mono layer permeability of human intestinal Caco-2 cells. The series is classed as ADME, cell-based. The method in brief:
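Caco-2 cells at passage 93–105, seeded on polycarbonate filter inserts (0.45 μm pores) and grown 22–32 days. Drug at 1–2 mM final in HBSS with 25 mM Hepes, pH 7.4, added donor side; 37 °C, low and high stirring. Receiver sampled every 4–40 min for HPLC, under sink conditions. Pc derived from Papp across stirring rates, free of the aqueous boundary layer.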
For orientation: Caco-2 monolayers are a common model of the intestinal barrier.

As a reminder, the pKa is the pH at which an ionisable group is half protonated. Higher therefore signals a weaker acid or stronger base. In general, logD refers to the decadic logarithm of the distribution of all forms, ionised or not, between an organic phase and buffer at a given pH. Low readings indicate a more hydrophilic compound, high ones a more lipophilic compound. In turn, `CCC(=O)Nc1ccc(OCC(O)CNC(C)C)cc1` (configuration not stated) showed a pKa in series [1] of 9.5. Moreover, the logD in series [2] was -1.08. Further, in the series filed under Homo sapiens, the Pc was 6.03 ×10⁻⁶ cm/s.

As for `O=C(NCCNCC(O)COc1ccc(CCOCCOCC2CC2)cc1)N1CCC(O)CC1` (configuration not stated), the pKa in series [1] was 8.5. This compound also had a logD in series [2] of -0.1. This compound gave a Pc in the series filed under Homo sapiens of 0.104 ×10⁻⁶ cm/s.

Compound `CC(C)NCC(O)COc1ccc(NC=O)cc1` (configuration not stated) registered a pKa in series [1] of 9.5. The compound also gave a logD in series [2] of -1.56. This compound also yielded a Pc in the series listed under Homo sapiens of 3.75 ×10⁻⁶ cm/s.

With `C=CCc1ccccc1OCC(O)CNC(C)C` (configuration not stated) [ALPRENOLOL], the logD in series [2] turned out to be 0.85. The compound also displayed a Pc in the series listed under Homo sapiens of 242 ×10⁻⁶ cm/s.

For `COCCc1ccc(OCC(O)CNC(C)C)cc1` (configuration not stated) [METOPROLOL], the pH-dependent lipophilicity (logD) in series [2] is -0.42. The compound also had a Pc in the series filed under Homo sapiens of 91.9 ×10⁻⁶ cm/s.

In series [1], `C=CCOc1ccccc1OCC(O)CNC(C)C` (configuration not stated) [OXPRENOLOL] had a pKa of 9.5. For the same compound, the logD in series [2] amounted to 0.08. The compound further returned a Pc in the series filed under Homo sapiens of 119.6 ×10⁻⁶ cm/s.

In series [1], `CC(C)NCC(O)COc1cccc2[nH]ccc12` (configuration not stated) [PINDOLOL] registered a pKa of 9.7. Besides, the logD in series [2] is -0.55. Moreover, the Pc in the series filed under Homo sapiens came out at 54.7 ×10⁻⁶ cm/s.

`CC(=O)Nc1ccc(OCC(O)CNC(C)C)cc1` (configuration not stated) [PRACTOLOL] showed a pKa in series [1] of 9.5. In addition, the logD in series [2] was -1.31. In addition, the Pc in the series listed under Homo sapiens was 3.46 ×10⁻⁶ cm/s.
